An excerpt weighted towards active compounds, which were near 1.8% of everything screened.
eIF4H FP inh: inhibitors of RNA binding by human eIF4H; eIF4H fluorescence polarization binding assay; inhibition, % at 35 µM; 290,000 tested, 0.94% active; AID 2012;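 further: calls also rest on retests at 20 µM and on dose response follow-up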
PABP FP inh: PABP-poly(A) binding inhibition. P11940. PABP-poly(A) RNA binding, fluorescence polarization. calls only at 35 µM. 290,000 tested, 1% active. AID 2014;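 further: calls also rest on retests at 20 µM and on dose response follow-up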
Target sequence (P11940 whole entry, looked up): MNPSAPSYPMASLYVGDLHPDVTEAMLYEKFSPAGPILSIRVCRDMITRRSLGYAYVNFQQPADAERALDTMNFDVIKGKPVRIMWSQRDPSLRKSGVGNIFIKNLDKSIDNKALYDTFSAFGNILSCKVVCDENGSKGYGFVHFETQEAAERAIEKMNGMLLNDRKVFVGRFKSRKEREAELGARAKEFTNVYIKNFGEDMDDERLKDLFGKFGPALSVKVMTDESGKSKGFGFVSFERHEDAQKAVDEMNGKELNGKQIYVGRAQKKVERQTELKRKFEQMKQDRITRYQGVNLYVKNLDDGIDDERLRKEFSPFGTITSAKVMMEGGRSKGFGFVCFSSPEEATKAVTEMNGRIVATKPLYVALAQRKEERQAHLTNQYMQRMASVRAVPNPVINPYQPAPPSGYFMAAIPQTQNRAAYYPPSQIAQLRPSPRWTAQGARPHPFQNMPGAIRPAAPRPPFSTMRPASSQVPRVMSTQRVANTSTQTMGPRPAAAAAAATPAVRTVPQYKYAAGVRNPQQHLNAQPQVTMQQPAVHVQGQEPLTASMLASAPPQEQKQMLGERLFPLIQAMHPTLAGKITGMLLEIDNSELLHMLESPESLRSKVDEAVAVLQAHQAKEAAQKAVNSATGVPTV
core dimer inh: HCV core protein dimerization inhibition | 300,000 tested, 0.33% active | inhibition, % at 5 µM | TR-FRET GST/Flag-core106 dimerization, 1536-well | AID 1899;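 active means inhibition above the mean of all tested compounds plus 3 SD, set per screening campaign, cut at about 45% in these data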
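System – GST-tagged and Flag-tagged HCV core protein residues 1-106 · Repeats – one well for each compound · Technique – TR-FRET 671 and 617 nm emission · Doses – one concentration, 5 µM, in 0.5% DMSO · Times – 4 h, 22.5 °C incubation · Also added – Eu donor and XL665 acceptor anti-tag antibodies · Measure – percent inhibition of core106 dimerization signal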
SUMO HTRF inh: inhibitors of human SUMOylation (UBC9); P63279; HTRF SUMOylation assay, SAE1/SAE2 + UBC9, in vitro; inhibition, % at 35 µM; 290,000 tested, 0.36% active; AID 2006; in the data active means inhibition above about 50%, passing the limit was not always enough; inconclusive means no clear call, values can overlap the other calls
eIF4E-4G inh: eIF4E/eIF4G interaction inhibition in translation initiation; inhibition, % at 21.7 µM; TR-FRET eIF4E-eIF4GI(517-606) binding, 2 h; 220,000 tested, 0.37% active; P63073+Q04637;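 active means inhibition above about 30%, limit read from the data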
PABP1 MLLE inh: inhibitors of microRNA-mediated deadenylation, human PABP1 MLLE binding. GST-MLLE / FITC-PAM2 fluorescence polarization. AID 588489. P11940. 360,000 tested, 0.36% active. inhibition, % at 20 µM; in the data active means inhibition above about 35%, passing the limit was not always enough
Of the large screens only hits and unclear results are named; the others gave an inactive call; [ ] = dose if it differs, or a comment. Unless noted, how the calls were made is not given here.

COc1ccc(/C=C/C(=O)NC(=S)NNC(=O)c2cccs2)cc1	eIF4H FP inh 5.9
Cc1cccc(N2CCN(C(=O)c3ccc(Cl)c(NC4=NC5CS(=O)(=O)CC5S4)c3)CC2C)c1 (stereo not drawn)	none (no result: eIF4E-4G inh)
Cc1cccc(NCCC#N)c1	PABP FP inh active
CN1CCCc2cc3c(C(F)(F)F)cc(=O)oc3nc21	eIF4H FP inh inconclusive, PABP FP inh inconclusive, SUMO HTRF inh 62
O=c1cc(-c2ccc(O)cc2)oc2c(-c3c(O)cc(O)c4c(=O)cc(-c5ccc(O)cc5)oc34)c(O)cc(O)c12	none (no result: eIF4H FP inh, PABP FP inh, core dimer inh, SUMO HTRF inh, eIF4E-4G inh)
O=C1/C(=C/C=C/c2ccco2)SC(=S)N1NS(=O)(=O)c1ccccc1	eIF4H FP inh 89, PABP FP inh active, core dimer inh 65, SUMO HTRF inh 60, eIF4E-4G inh 34
CN(CC(=O)Nc1cccc(F)c1)C(=O)c1ccc(N2CCCCC2)c([N+](=O)[O-])c1	none (no result: eIF4H FP inh, PABP FP inh, SUMO HTRF inh, eIF4E-4G inh)
COc1ccc(CNC(=O)C2CCC(=O)N(C3CCCCCC3)C2)c(OC)c1 (stereo not drawn)	none (no result: eIF4H FP inh, PABP FP inh, core dimer inh, SUMO HTRF inh, eIF4E-4G inh)
CC(=O)[C@H]1[C@@H]2C(=O)N(c3cccc(Cl)c3)C(=O)[C@@H]2[C@H]2c3ccccc3C=CN21	PABP FP inh active, core dimer inh 58
CCNC(=S)N=Nc1c(O)[nH]c2ccc([N+](=O)[O-])cc12	PABP1 MLLE inh 44.6
CSc1ccc(CN(C)CC(=O)NC(=O)NCCC2=CCCCC2)cc1	none (no result: eIF4H FP inh, PABP FP inh, core dimer inh, SUMO HTRF inh, eIF4E-4G inh)
C=CCN(c1ccccc1)S(=O)(=O)c1ccc(Cl)c(C(=O)OCC(=O)N(C)C2CCS(=O)(=O)C2)c1 (stereo not drawn)	none
CCNC(=S)NS(=O)(=O)c1ccc(CC)cc1	none
C[C@@H]1CN([C@@H](C)CO)C(=O)CCCn2nncc2CO[C@@H]1CN(C)S(=O)(=O)c1ccccc1	none (no result: eIF4H FP inh, PABP FP inh, core dimer inh, SUMO HTRF inh, eIF4E-4G inh)
CC(C)c1nc2c([nH]1)c(=O)n(C)c(=O)n2C	eIF4H FP inh 54
COc1cc(-c2noc(C)c2/C=C/c2ccc(C(=O)O)cc2)cc(OC)c1OC	eIF4H FP inh 100.4, PABP FP inh active (no result: eIF4E-4G inh)
COc1ccc(CC2S/C(=N/N=C/c3ccccc3O)NC2=O)cc1 (stereo not drawn)	SUMO HTRF inh 58.2
Cc1cc(F)ccc1NS(=O)(=O)c1c(C(=O)N2CCOCC2)c(C)n(C)c1C	none (no result: eIF4E-4G inh)
CCOC(=O)c1sc(NC(=S)NC(=O)c2ccco2)nc1C	PABP1 MLLE inh 41.3
Cc1nc2ccccc2c(=O)n1/N=C/c1c(O)ccc2oc3c(c12)CCCC3	eIF4H FP inh 22, PABP FP inh active
Cc1onc(-c2ccccc2)c1C(=O)Nc1sc2c(c1C(N)=O)CCC2	core dimer inh 62
COc1ccccc1CCNC(=O)C(=O)c1cn(CC(=O)N2CCOCC2)c2ccccc12	none (no result: eIF4E-4G inh)
COc1ccccc1Cn1c(-c2ccco2)nc2nc3ccccc3nc21	none (no result: eIF4H FP inh, PABP FP inh, SUMO HTRF inh, eIF4E-4G inh)
O=C(NC(=S)Nc1nc(-c2ccccc2)cs1)c1cccnc1	none
C/C(=N\NC(=O)c1cc(-c2ccncc2)nc2ccccc12)c1ccc(OC(F)F)cc1	none
Cc1cc(OCc2cc(C(=O)NCCN3CCCCC3CO)no2)cc(C)c1Cl (stereo not drawn)	none (no result: eIF4E-4G inh)
CCN(CC(=O)Nc1ccc(NC(C)=O)cc1)C(=O)CCCc1c[nH]c2ccccc12	none (no result: eIF4H FP inh, PABP FP inh, core dimer inh, SUMO HTRF inh, eIF4E-4G inh)
CC(=O)c1ccc2c(c1)C1C=CCC1C(c1ccc(S(=O)(=O)N3CCOCC3)cc1)N2 (stereo not drawn)	core dimer inh 78.8
COc1ccc(C(CNC(=O)CCNS(=O)(=O)c2ccccc2)N2CCOCC2)cc1 (stereo not drawn)	none (no result: eIF4H FP inh, PABP FP inh, core dimer inh, SUMO HTRF inh, eIF4E-4G inh)
O=C(CNC(=O)c1cccc(OC(F)F)c1)OCc1cc(=O)n2cc(Br)ccc2n1	PABP FP inh active
COc1ccc2c(c1)CCc1sc(NC(=O)c3ccc(C)cc3)nc1-2	none
CS(=O)(=O)c1cccc(C(=O)Nc2nnc(C3=COCCO3)o2)c1	PABP1 MLLE inh 41 (no result: eIF4H FP inh, PABP FP inh, SUMO HTRF inh, eIF4E-4G inh)
CC1CN(Cc2ccccc2)c2nc3c(c(=O)[nH]c(=O)n3C)n2C1 (stereo not drawn)	eIF4E-4G inh 83
C=CCC[C@@H](Cc1ccc(F)cc1)C(=O)OC[C@@H]1CCCN1C(=O)[C@@H](CC=C)CC(=O)N[C@@H](CO)Cc1ccccc1	none (no result: eIF4H FP inh, PABP FP inh, core dimer inh, SUMO HTRF inh, eIF4E-4G inh)
CC(C)(C)n1cc(S(=O)(=O)c2ccccc2)[nH]c1=O	eIF4H FP inh active, PABP FP inh active
COCCN1CC(C(=O)NCc2ncccc2C)CCC1=O (stereo not drawn)	none (no result: eIF4E-4G inh)
O=C(/C=C/c1ccco1)OCc1nnc(-c2ccc(Cl)cc2)o1	eIF4H FP inh 57, PABP FP inh active
CC(C)CN1C=C2C(=O)C(C)(OC(=O)C3CCCC3)C(=O)C=C2C=C1c1ccsc1 (stereo not drawn)	PABP FP inh active
Cc1ccc(CN2C(=O)N/C(=C\c3cccn3-c3cccc(C(=O)O)c3)C2=O)cc1	PABP FP inh active
CCCCCC(=O)Nc1cc(S(=O)(=O)N2CCOCC2)ccc1N1CCCCC1	none (no result: eIF4H FP inh, PABP FP inh, SUMO HTRF inh, eIF4E-4G inh)
Cc1cccc(NC(=O)CN2C(=O)N/C(=C\c3ccc(-c4cccc(C(=O)O)c4)o3)C2=O)c1	eIF4H FP inh 79, PABP FP inh active
COc1cccc(C2C(C#N)=C(N)OC(C(C)(C)C)=C2C#N)c1 (stereo not drawn)	none
Cc1csc(SCC(=O)c2cc(C)n(Cc3cccs3)c2C)n1	none
CCN1CCc2c(C#N)c(N3CCOCC3)nc(NCCO)c2C1	PABP1 MLLE inh 79
COC(=O)c1ccccc1NC(=O)N1CCN(Cc2ccco2)CC1	none
COc1ccc(C2C=C(C34CC5CC(CC(C5)C3)C4)NC(=S)N2)cc1 (stereo not drawn)	none
Cc1cc(NC(=O)/C=C/c2ccco2)ccc1NC(=O)c1ccccc1	none
CCCCn1c(N)c(N(CCOC)C(=O)c2c(-c3ccccc3)noc2C)c(=O)[nH]c1=O	none (no result: eIF4H FP inh, PABP FP inh, SUMO HTRF inh, eIF4E-4G inh)
COC(=O)c1ccc(OC(=O)c2ccc(OC)c(OC)c2)c(OC)c1	none
CCCCn1c(N)c(NCc2ccccc2)c(=O)[nH]c1=O	none
CC(CC(=O)NC1CCCC1)c1ccccc1 (stereo not drawn)	PABP FP inh active
N#CC(=C=[N-])c1nc2ccccc2nc1-[n+]1ccccc1	none
Cc1cc(-c2csc(NC(=O)C3=COCCO3)n2)c(C)n1C	none (no result: eIF4H FP inh, PABP FP inh, SUMO HTRF inh, eIF4E-4G inh)
Cc1cc(-c2csc(NC(=O)c3ccc(=O)n(C)n3)n2)c(C)n1CC1CCCO1 (stereo not drawn)	core dimer inh 53
O=C(NCCc1ccncc1)c1ccccc1F	eIF4E-4G inh 61
CC(C)(C)C1CCC2(CC1)Nc1cccc3cccc(c13)N2	core dimer inh 70
COCCN(C(=O)COC(=O)Cc1ccc(Cl)cc1Cl)c1c(N)n(Cc2ccccc2)c(=O)[nH]c1=O	none (no result: eIF4H FP inh, PABP FP inh, SUMO HTRF inh, eIF4E-4G inh)

Source: PubChem
